The list is not random: actives were taken first. Their share in the collection is about 1.8%.
Apaf-1 inh: inhibitors of human Apaf-1 apoptosome, primary screen, biochemical, DEVD-Rh110 fluorescence, uHTS; reconstituted apoptosome caspase-3 activity; inhibition, % at 20 µM; 330,000 tested, 0.71% active; AID 489030, 2010; active = inhibition of at least 40% at 20 µM
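Material: cell-free apoptosome with Apaf-1, procaspase-3 and caspase-9; Buffer or medium: Hepes pH 7.5 with detergent and BSA; Reagent: cytochrome c trigger plus (Z-DEVD)2-Rh110 caspase-3 substrate; Times: compound with Apaf-1, dATP, procaspase-3 30 min, then 50 min reaction, room temperature; Technique: Rh110 fluorescence intensity.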
EBNA-1 inhibitor: EBNA-1 DNA-binding inhibitors, primary screen, biochemical, fluorescence polarization | inhibition, % at 14.8 µM | 300,000 tested, 0.34% active; in the data active = inhibition above about 28%
proCasp3 act: activators of human procaspase-3 D3A mutant, primary screen, biochemical, absorbance, PC-3 D3A mutant, single concentration | Caspase-3 (Homo sapiens), P42574 | recombinant procaspase-3 D3A, Ac-DEVD-pNA absorbance 405 nm | activation, % at 8.5 µM | 330,000 tested, 0.11% active | AID 463141, 2010;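 active = activation above the mean of all tested compounds plus 3 SD, cut at about 21% in these data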
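System: Procaspase-3 D3A mutant. Medium: Zinc-free 300 mM NaCl, 50 mM HEPES, 0.01% Triton X-100. Schedule: 1 h preincubation plus 2 h reaction at 25 °C. Measured by: 405 nm absorbance of p-nitroaniline, reads at 0 and 120 min. Read-out: percent activation relative to control range.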
ZTA DNA inh: counter-screen for EBNA-1 inhibitors: inhibitors of Epstein-Barr virus ZTA; P03206; ZTA-DNA binding, fluorescence polarization; inhibition, % at 11 µM; 320,000 tested, 0.15% active; AID 2234; in the data active = inhibition above about 33%
proCasp7 act: procaspase-7 activators, primary screen, counter-screen for procaspase-3 activator project, biochemical, absorbance, HTS, human; Caspase-7 (Homo sapiens), P55210; recombinant procaspase-7, Ac-DEVD-pNA absorbance 405 nm; D23A/D198A/D206A triple mutant, cannot self-cleave; scale: DMSO 0, 5 µM enzyme 100; activation, % at 8.5 µM; 330,000 tested, 0.093% active; AID 463210, 2010;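 active = percent activation above the screen-wide mean plus 3 SD, cut at about 25% in these data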
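Material: Procaspase-7 triple mutant (PC-7 D3A) | Quantity: 2 µM procaspase-7 mutant as dispensed | Reagent: DEVD-pNA substrate | Times: 1 h preincubation, 2 h reaction | Technique: 405 nm absorbance of p-nitroaniline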
GSTO1 counter: inhibitors of recombinant GSTO1, primary screen, counter-screen for RBBP9 inhibitor project, biochemical, fluorescence polarization. inhibition, % at 5.96 µM. Glutathione S-transferase omega-1 (Homo sapiens), P78417. 300,000 tested, 1.1% active. activity-based probe fluorescence polarization. AID 1974, 2009;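 active = inhibition above the campaign mean inhibition plus 3 SD, cut at about 35% in these data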
PC3 D3A act: procaspase-3 activators, counter-screen for dual procaspase-3/7 activator project, biochemical, absorbance, PC-3 D3A mutant, human; shares compounds with proCasp7 act; recombinant PC-3 D3A, Ac-DEVD-pNA absorbance 405 nm; aspartates 9, 28, 175 changed to alanine; 100% = enzyme control; activation, % at 8.5 µM; 290 tested, under 10 active;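 active = mean percent activation across triplicates above a set limit taken from the earlier primary procaspase-3 screen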
PC7 dual conf: activation of procaspase-7 enzyme – biochemical, absorbance, human, dual procaspase-3/-7 activator project, confirmation | shares compounds with proCasp7 act | recombinant procaspase-7, Ac-DEVD-pNA absorbance 405 nm; D23A/D198A/D206A mutant that cannot self-cleave | activation, % at 8.5 µM | 290 tested, under 10 active | AID 493115, 2011;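 active = mean activation above a set limit carried over from the earlier primary screen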
Hits are given with their value; – = inactive; · = no result given.

SMILES	Apaf-1 inh	EBNA-1 inhibitor	proCasp3 act	ZTA DNA inh	proCasp7 act	GSTO1 counter	PC3 D3A act	PC7 dual conf
Cc1ccccc1OCCNC(=O)/C=C/c1ccc([N+](=O)[O-])cc1	–	–	–	–	–	–	·	·
Cc1ccc(C(=O)N2CCN(C)CC2)cc1S(=O)(=O)N1CCCCCC1	–	–	–	–	–	–	·	·
Cc1ccc(/C=N\NC(=O)C2COc3cc4ccccc4cc3O2)o1 (configuration not stated)	–	–	–	–	–	–	·	·
Cn1nc(C(=O)NNC(=O)c2cccc(Cl)c2)c2ccccc2c1=O	–	·	–	·	26	·	–	–
COc1cccc(C=NCC(C)N=Cc2cccc(OC)c2O)c1O (configuration not stated)	–	–	–	–	82	–	–	–
COc1cc(OC)c(C2CC(=O)N3CN(c4ccccc4)CSC3=C2C#N)cc1OC (configuration not stated)	–	–	–	–	–	–	·	·
CCc1ccc(-n2nc3cc(C)c(N)cc3n2)cc1	–	–	35	–	28	36	–	–
CS(=O)(=O)Oc1ccc(Br)c2cccnc12	–	–	–	–	–	–	·	·
CC(=O)NC(=S)Nc1cccc2c(C)cc(C)nc12	–	–	–	–	–	–	·	·
COCC(=O)Nc1cccc(Br)c1	–	–	–	–	26	–	–	–
O=C(CCC(=O)N(CC(=O)NC1CCCC1)Cc1ccccc1)Nc1nccs1	–	–	–	–	101	–	–	–
COc1cc(OC)c(OC)cc1/C=C1/Cc2ccccc2C1=O	–	–	–	–	28	–	–	–
Cc1ccc(S(=O)(=O)c2cc(C#N)c(=O)[nH]c2N)cc1	–	–	–	–	28	–	–	–
CS(=O)(=O)N1N=C(c2ccco2)CC1c1ccco1 (configuration not stated)	–	–	–	–	36	–	–	–
Cc1nn(-c2ccccc2)c2c1C(c1cccs1)C(C#N)=C(N)O2 (configuration not stated)	–	–	–	–	–	–	·	·
O=C(O)c1ccc(N2C(=O)CC(SC(=NCc3ccc4c(c3)OCO4)Nc3ccccc3)C2=O)cc1 (configuration not stated)	–	–	–	–	–	–	·	·
CCN1CCN(CCCNC(=O)c2ccc(/C=C3/Oc4ccccc4N(Cc4cccc(C)c4)C3=O)cc2)CC1	47	–	–	–	28	–	–	–
CCC(=O)Nc1ccc(NC(=S)NC(=O)/C=C/c2ccco2)cc1	–	–	–	–	–	–	·	·
CCCC[n+]1ccn(-c2nc3ccccc3nc2[N-]S(=O)(=O)c2ccc(Br)cc2)c1	–	–	–	–	–	–	·	·
Cc1ccc(Cl)cc1C1=CC(=O)C[C@H](c2ccc(F)cc2)C1	–	·	–	–	27	·	–	–
CCOC(=O)N1CCN(c2c(NCCN3CCCCC3CC)c(=O)c2=O)CC1 (configuration not stated)	–	–	–	–	–	–	·	·
O=C(Cc1cc(=O)oc2cc(O)ccc12)NC(Cc1ccc(Cl)cc1)C(=O)O (configuration not stated)	–	–	–	–	27	–	–	–
O=C(NC1CC1)C1=C[C@@H](c2ccc(C(F)(F)F)cc2)C[C@@H](OCCCCO)O1	–	–	–	–	–	–	·	·
C=CCNC(=S)Nc1ccc2nsnc2c1	–	–	–	–	–	–	·	·
Cc1cc(C(=O)CCC(=O)N2CCN(c3ccccc3)CC2)c(C)s1	–	–	–	–	–	–	·	·
SMILES	Apaf-1 inh	EBNA-1 inhibitor	proCasp3 act	ZTA DNA inh	proCasp7 act	GSTO1 counter	PC3 D3A act	PC7 dual conf
CC12CCC(C(=O)N(CCCCN3CCN(Cc4ccccc4)CC3)C1=O)C2(C)C (configuration not stated)	–	–	–	–	–	–	·	·
CCOc1ccc(NC(=O)C2C(c3ccccc3)C2(Cl)Cl)cc1 (configuration not stated)	–	–	–	–	–	–	·	·
COC(=O)c1c(NC(=O)c2ccccc2)sc2c1CC(C)(C)NC2(C)C	–	–	–	–	–	–	·	·
NS(=O)(=O)c1cccc(NC(=O)COC(=O)COc2ccc3ccccc3c2)c1	–	–	–	–	–	–	·	·
COc1ccccc1NC(=O)Nc1cccc(NC(C)=O)c1	–	–	–	–	74	–	–	–
CC(C)OC(=O)CC(=O)CSc1nc2c(cc1C#N)CCCCC2	–	–	–	–	37	–	–	–
CCOc1cccc(OCCOc2ccc(C(=O)c3ccccc3)cc2)c1	–	–	–	–	26	–	–	–
COc1ccc(/C=C2\OC(=O)c3c(OC)cccc32)cc1OC	–	–	–	–	89	–	–	–
O=C(NC(NC1CCS(=O)(=O)C1)C(=O)c1ccccc1)c1ccc(Cl)cc1 (configuration not stated)	–	–	–	–	47	–	–	–
S=C(NCc1ccccc1)Nc1ccc2ccccc2c1	–	·	·	·	·	·	·	·
COc1ccc(C(=O)N/N=C/c2ccc(N(C)c3ccccc3)cc2)cc1	–	–	41	–	44	–	–	–
COC(=O)CSc1nc(C)c(C(=O)Nc2ccccc2C)c(-c2ccc(Cl)cc2)c1C#N	–	–	–	–	32	–	–	–
O=C(N/N=C/c1ccc(Br)cc1)c1cc[n+](Cc2ccccc2)cc1	–	–	–	–	–	–	·	·
CCc1ccccc1Nc1nc(N)nc(COC(=O)C2CCN(C(=O)c3ccc(F)cc3)CC2)n1	–	·	·	·	·	·	·	·
CCOC(=O)c1ccc2nc(Nc3nc4ccc(F)cc4s3)sc2c1	–	–	–	–	31	–	–	–
CC(C)(O)CC[C@@H](O)[C@](C)(O)C1CC[C@@]2(O)C3=CC(=O)[C@@H]4C[C@@H](O)[C@@H](O)C[C@]4(C)C3CC[C@]12C (some centres not stated)	–	·	–	·	–	·	·	·
CCN(c1ccccc1)S(=O)(=O)c1ccc(Cl)c(NC(=O)COC(=O)c2ccc(O)cc2)c1	–	–	–	–	–	–	·	·
CSc1ccccc1NC(=O)c1cc2c(=O)n3ccccc3nc2s1	–	–	–	–	39	–	–	–

Screening data from PubChem BioAssay.
